Data from ChEMBL document CHEMBL3272327, “Hypocholesterolemic activity of 1,3-bis(substituted phenoxy)-2-propanones” (J Med Chem, 1976).

How the values were obtained:
Rattus norvegicus [1] = experiment: Effect on body weight in rat at 1 mg/kg/day administered for 16 days measured on day 7 (reference value: 173 +/- 12 gms); format: ADME, organism-based; conditions: in vivo, 384 h
How it was run: (§1)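 Male Sprague-Dawley rats with chow and water ad libitum. Compound suspended in 1% CMC-water and given orally by intubation needle at 11:00 a.m., 1, 5, 10 or 50 mg/kg/day, for 16 days. Body weight (g) recorded on days 0, 7 and 16. N = 8.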

Rattus norvegicus [2] = experiment: Effect on vas deferens and epididymis weight in rat at 10 mg/kg/day administered for 16 days measured 24 hrs after last drug dosage relative to total body weight (reference value: 0.22 to 0.24%); format: ADME, organism-based; conditions: in vivo
Rattus norvegicus [3] = experiment: Effect on heart weight in rat at 10 mg/kg/day administered for 16 days measured 24 hrs after last drug dosage relative to total body weight (reference value: 0.37 to 0.43%); format: ADME, organism-based; conditions: in vivo
Rattus norvegicus [4] = experiment: Effect on heart weight in rat at 50 mg/kg/day administered for 16 days measured 24 hrs after last drug dosage relative to total body weight (reference value: 0.37 +/- 0.04%); format: ADME, organism-based; conditions: in vivo
Rattus norvegicus [5] = experiment: Hypocholesterolemic activity in rat assessed as [14C]palmitic acid level in brain at 10 mg/kg/day administered for 1 week measured after 22 hrs on day 7 by scintillation counting analysis (reference value: 0.07 +/- 0.04%); format: functional
How it was run: (§2)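 Male Sprague-Dawley rats on lab chow dosed orally once daily for 1 week at 10 mg/kg/day, suspended in 1% CMC, or given vehicle alone. On day 7, 5 μCi [1-14C]palmitic acid given orally. Killed after 22 hr; organs made into 10% water homogenates. Aliquots of 0.1 cc of homogenate, urine, blood or feces were digested and scintillation counted. Output is % of dose per tissue, N = 6.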

Rattus norvegicus [6] = experiment: Effect on brain weight in rat at 50 mg/kg/day administered for 16 days measured 24 hrs after last drug dosage relative to total body weight (reference value: 0.67 +/- 0.05%); format: ADME, organism-based; conditions: in vivo
Rattus norvegicus [7] = experiment: Effect on body weight in rat at 1 mg/kg/day administered for 16 days measured on day 16 (reference value: 233 +/- 16 gms); format: ADME, organism-based; conditions: in vivo, 384 h; how it was run: as §1
Rattus norvegicus [8] = experiment: Hypocholesterolemic activity in rat assessed as [14C]cholesterol level in testes at 10 mg/kg/day administered for 1 week measured after 22 hrs on day 7 by scintillation counting analysis (reference value: 0.24 +/- 0.17%); format: functional, Testis
How it was run: (§3)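 Male rats were dosed orally for 1 week (10 mg/kg/day) or with 1% CMC. On day 7 they received 5 μCi [4-14C]cholesterol orally and were killed after 22 hr. Organs were homogenized (10% in water); 0.1-cc aliquots of homogenate, urine, blood or feces were digested with Protosol. Samples were counted in toluene/Triton X-100 (2:1) scintillant with 0.4% PPO and 0.01% POPOP. Results are % of dose per tissue, N = 6.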

Rattus norvegicus [9] = experiment: Hypocholesterolemic activity in Sprague-Dawley rat assessed as serum cholesterol level at 10 mg/kg/day, po administered via intubation measured on day 16 by Liebermann-Burchard reaction (reference value: 100%); format: functional
Rattus norvegicus [10] = experiment: Hypocholesterolemic activity in Sprague-Dawley rat assessed as serum cholesterol level at 1 mg/kg/day, po administered via intubation measured on day 4 by Liebermann-Burchard reaction (reference value: 100 +/- 7%); format: functional
Rattus norvegicus [11] = experiment: Effect on vesicular gland weight in rat at 50 mg/kg/day administered for 16 days measured 24 hrs after last drug dosage relative to total body weight (reference value: 0.10 +/- 0.04%); format: ADME, organism-based; conditions: in vivo
Rattus norvegicus [12] = experiment: Hypocholesterolemic activity in rat assessed as [14C]palmitic acid level in stomach at 10 mg/kg/day administered for 1 week measured after 22 hrs on day 7 by scintillation counting analysis (reference value: 0.65 +/- 0.46%); format: functional; how it was run: as §2
Rattus norvegicus [13] = experiment: Hypocholesterolemic activity in rat assessed as [14C]palmitic acid level in urine at 10 mg/kg/day administered for 1 week measured after 22 hrs on day 7 by scintillation counting analysis (reference value: 3.31 +/- 1.37%); format: functional; how it was run: as §2
Rattus norvegicus [14] = experiment: Hypocholesterolemic activity in rat assessed as [14C]palmitic acid level in liver at 10 mg/kg/day administered for 1 week measured after 22 hrs on day 7 by scintillation counting analysis (reference value: 8.06 +/- 1.33%); format: functional; how it was run: as §2
Rattus norvegicus [15] = experiment: Hypocholesterolemic activity in rat assessed as [14C]cholesterol recover at 10 mg/kg/day administered for 1 week measured after 22 hrs on day 7 by scintillation counting analysis (reference value: 99.11%); format: functional; how it was run: as §3
Rattus norvegicus [16] = experiment: Effect on adrenal gland weight in rat at 10 mg/kg/day administered for 16 days measured 24 hrs after last drug dosage relative to total body weight (reference value: 0.015 +/- 0.003%); format: ADME, organism-based; conditions: in vivo
Rattus norvegicus [17] = experiment: Decrease in lipase level in rat liver at 10 mg/kg/day administered for 16 days (reference value: 100 +/- 39%); format: functional; parameters: scale not given: the % may be the effect or the level left
Rattus norvegicus [18] = experiment: Effect on food intake in rat at 50 mg/kg/day measured during second week (reference value: 23.4 +/- 1.8 gms); format: ADME, organism-based; conditions: in vivo
How it was run: (§4)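 Male rats dosed orally at 1, 5, 10 or 50 mg/kg/day in 1% CMC. Average food intake in grams per rat per week measured over a 2-week period, first and second weeks reported separately. N = 8, Student's t test against the 1% CMC control.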

Rattus norvegicus [19] = experiment: Hypocholesterolemic activity in Sprague-Dawley rat assessed as serum cholesterol level at 5 mg/kg/day, po administered via intubation measured on day 4 by Liebermann-Burchard reaction (reference value: 100 +/- 7%); format: functional
Rattus norvegicus [20] = experiment: Hypocholesterolemic activity in Sprague-Dawley rat assessed as serum cholesterol level at 5 mg/kg/day, po administered via intubation measured on day 16 by Liebermann-Burchard reaction (reference value: 100 +/- 8%); format: functional
Rattus norvegicus [21] = experiment: Effect on body weight in rat at 50 mg/kg/day administered for 16 days measured on day 7 (reference value: 173 +/- 12 gms); format: ADME, organism-based; conditions: in vivo, 384 h; how it was run: as §1
Rattus norvegicus [22] = experiment: Effect on food intake in rat at 1 mg/kg/day measured during second week (reference value: 23.4 +/- 1.8 gms); format: ADME, organism-based; conditions: in vivo; how it was run: as §4
Rattus norvegicus [23] = experiment: Hypocholesterolemic activity in rat assessed as [14C]palmitic acid level in large intestine at 10 mg/kg/day administered for 1 week measured after 22 hrs on day 7 by scintillation counting analysis (reference value: 3.46 +/- 1.25%); format: functional; how it was run: as §2
Rattus norvegicus [24] = experiment: Effect on spleen weight in rat at 1 mg/kg/day administered for 16 days measured 24 hrs after last drug dosage relative to total body weight (reference value: 0.55 +/- 0.12%); format: ADME, organism-based; conditions: in vivo
Rattus norvegicus [25] = experiment: Hypocholesterolemic activity in [14C]palmitic acid-treated rat assessed as decrease in 14C fatty acid incorporation into triglyceride fraction in liver at 10 mg/kg/day administered for 1 week by scintillation counting analysis; format: functional; parameters: scale not given: the % may be the effect or the level left
Rattus norvegicus [26] = experiment: Uterotrophic activity in ovariectomized Sprague-Dawley rat assessed as uterine weight administered for 3 days (reference value: 100 +/- 27%); format: organism-based, Uterus; conditions: in vivo, 72 h
Rattus norvegicus [27] = experiment: Effect on testes weight in rat at 50 mg/kg/day administered for 16 days measured 24 hrs after last drug dosage relative to total body weight (reference value: 1.08 +/- 0.08%); format: ADME, organism-based, Testis; conditions: in vivo
Rattus norvegicus [28] = experiment: Hypocholesterolemic activity in Sprague-Dawley rat assessed as serum cholesterol level at 5 mg/kg/day, po administered via intubation measured on day 10 by Liebermann-Burchard reaction (reference value: 100 +/- 7%); format: functional

How did the Activity (Rattus norvegicus [1]) turn out when Cc1ccc(OCC(=O)COc2ccc(C)cc2)cc1 was run?
The Activity was 166 g.

And the Activity (Rattus norvegicus [2])?
The Activity was 0.24%.

What about the Activity (Rattus norvegicus [3]) of the same compound?
Its Activity is 0.38%.

And the Activity (Rattus norvegicus [4])?
The Activity was 0.4%.

And the Activity (Rattus norvegicus [5])?
The Activity was 0.08%.

And the Activity (Rattus norvegicus [6])?
Its Activity is 0.83%.

What about the Activity (Rattus norvegicus [7]) of the same compound?
Its Activity is 234 g.

And the Activity (Rattus norvegicus [8])?
The Activity was 0.33%.

What about the Activity (Rattus norvegicus [9]) of the same compound?
The Activity was 58%.

What about the Activity (Rattus norvegicus [10]) of the same compound?
The Activity was 75%.

And the Activity (Rattus norvegicus [11])?
Its Activity is 0.15%.

What about the Activity (Rattus norvegicus [12]) of the same compound?
Its Activity is 0.48%.

What about the Activity (Rattus norvegicus [13]) of the same compound?
Its Activity is 1.82%.

What about the Activity (Rattus norvegicus [14]) of the same compound?
The Activity was 9.26%.

And the Activity (Rattus norvegicus [15])?
The Activity was 99.94%.

And the Activity (Rattus norvegicus [16])?
The Activity was 0.016%.

What about the Activity (Rattus norvegicus [17]) of the same compound?
Its Activity is 68%.

And the Activity (Rattus norvegicus [18])?
Its Activity is 28.2 g.

What about the Activity (Rattus norvegicus [19]) of the same compound?
The Activity was 74%.

What about the Activity (Rattus norvegicus [20]) of the same compound?
The Activity was 56%.

And the Activity (Rattus norvegicus [21])?
Its Activity is 171 g.

And the Activity (Rattus norvegicus [22])?
Its Activity is 29.2 g.

And the Activity (Rattus norvegicus [23])?
Its Activity is 9.91%.

And the Activity (Rattus norvegicus [24])?
The Activity was 0.43%.

And the Activity (Rattus norvegicus [25])?
Its Activity is 53%.

And the Activity (Rattus norvegicus [26])?
Its Activity is 82%.

What about the Activity (Rattus norvegicus [27]) of the same compound?
The Activity was 1.19%.

And the Activity (Rattus norvegicus [28])?
The Activity was 58%.
